# Assay results published in the RNAGym collection of RNA variant scans (doi:10.1126/science.aae0568).
# Variants at the floor of the assay were thinned out.
# B1: tRNA (parent)
# chain: GUUCCGUUGGCGUAAUGGUAACGCGUCUCCCUCCUAAGGAGAAGACUGCGGGUUCGAGUCCCGUACGGAACG
# Variants of: B1
# Assay: yeast fitness relative to wild type (ratio to wild type); higher = fitter; tRNA-Arg(CCU), competitive growth, 37 C, YPD
# Method in brief: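 Changes in genotype frequencies gave Darwinian fitness relative to wild type. Frequencies were read by 100-nucleotide paired-end sequencing of gene amplicons before and after pooled Saccharomyces cerevisiae strains, carrying tRNA-Arg(CCU) gene variants at the native locus, were competed in YPD at 37°C for 24 hours in six replicates. A genotype was kept only with ≥ 100 starting reads, and estimates < 0.5 were set to 0.5.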
row,Variant,yeast fitness
1,GUUACGUUGGCGUAAUCGCAUCGCGUCUCCCUGCUAAGGAGAAGACUGCGGGUUCGAGUCCCGUACGGAACG,≤ 0.5
2,GUUACGUUGGCCGAAUGGUAACGCGUCUCUCUCCUAAGGAGAAGACUGCGGGUUCGACUCCCGUACGGAACG,≤ 0.5
3,GUUACGUUGGCAUAAUGGUAACGCGUCUCCCUCGUAAGGAGAAGACUGCGGGUUCGAGUCCCGUAUGGAACG,≤ 0.5
4,GUUACGUUCGGGUAAUGGUAACGCGUCUCCCUGCUACGGAGAAGCCUGCGGGUUCGAGUCCCGUACGGAACG,≤ 0.5
5,GUUACGUUGGCGUAAUGAUAACGCGUCUCCCUCCUAAGGAGAACAUUGUGGGUUCGAGUCCCGUACAGAUCG,≤ 0.5
6,GUUACGUUGCCGUAAUGGUAACGCGUCUCCCUCCUAAGGAGAAGACUGCGGGUUCGAGUCCCCUACGGUACG,≤ 0.5
7,GUUACGUUAGCGUAAUGGUAAAGCGUGUCCCUCCUAAGGAGAAGACUGCGGGAUCGAGUCCCGUGCGGAACG,≤ 0.5
8,GUUACGUUGGCGUAAUAGUAACGCGUCUCACUCCUAAGGAGAAGACUGCGGGUUCGAGUCCCGUACGGAACG,≤ 0.5
9,GUUACGUUGGCGUAAUGAUCACGCGGUUCCCUCCUAAGGAGAAGACUGUGGGUUCGAGUCCCGUACGGAACG,≤ 0.5
10,GUUACGUUGGCGUAAUCGUUAUGCGUCUCCCUCCUAAGGAGAAGACUGCGGGUUCGAGUCCCGUACGGAACG,≤ 0.5
11,GUUACGUUGGCGUAAUAGUAACGCGUCUCCCUCCUAAGGAGAAGACUGCGGGUUCGAGUCCUGUACGGAACG,0.556
12,GUUACGUUAGCGUAAAGGUAACGCGUCUCCCUCCUAAGGGGAAGAUUGCGGGUUCGAGUCCCGUACGGAACG,≤ 0.5
13,GUUACGUUGGCCUAAUGGUAACGCGUCUCCCUCCUAGAGAGAAGACUGCGGGUUCGAGUCCCGUACGGAACG,≤ 0.5
14,GUUACGUUAGCGUAAUGGUAAAGCGUGUCCCUCCUAAGGAGAAGACUGCGGGUUCAAGUCCCGUACGGAACG,≤ 0.5
15,GUUACGUUGGCGUAAUCGUAACGCGUCUCCCUCCUAAGGAGAAGACUGCGCGUUCGAAUCCCGUACGGAACG,≤ 0.5
16,GUUACGUUGACGUAAUGGUAACACGUCUCCCUCCUAAGGAGAAGACUGCGGGUUGGAGUACCGUACGGAACG,≤ 0.5
17,GUUACGUUAGCGUAAUGGUAACGCGUCUCCCUCCUAAGGAGAAGACUGAGGGCUCGAGUCCCGUACGGAACG,≤ 0.5
18,GUUACGUUGGCGUAAUGCUAACGCGUCUCCCUCCUAAGGAGAAGACUGCGGGUUCGAGUCUCGUACGGAACG,≤ 0.5
19,GUUACGUUGGCGUAAUCGUAACGCGUCUCCCUCCUAAGGAGAAGACUGUGGGUUCGAGUCCGGUACGGAACG,≤ 0.5

row,Variant,yeast fitness
1,GUUACGUUGGCGUAAUAGUAACGCGUCUCCCUCCUAAGGAGAAGACUGCGAGUUCGAGUGCCGUACGGAUCG,≤ 0.5
2,GUUACGUUGGCGUAAUAGUAACGCGUCUCCCUCCUAAGGAAAAGACUGCGGGUUCGCGUCCCGUACGGAACG,≤ 0.5
3,GUUACGUUGGCGUAAUGGUAACACGUCUCUGUCCUAAGGCGAAGACUGCGGGUUCGAGUCCCGUACGGAACG,≤ 0.5
4,GUUACGUUGGCGUAAUAGUAACGCGUCUCCCUCCUAAGGAAAAGACUGCGGGUUCGAGUCUCUUACGAAACG,≤ 0.5
5,GUUACGUUGCCGUAAUGGUAACGCGUCUCCCUCCUAAGGAGAAGACUGCGGGUUCGAAUCCCGUACGGAACG,0.713
6,GUUACGUUGGCGUAAUAGUAACGCGUCUCCCUCCUAAGGAGAAGACUGCGGGUUCGAGUCACGUACGGAACG,0.534
7,GUUACGUUCGGGUAAUGGUAACGCGUCUCCCUCCUAAGGAGAAGCCUGCGGGUUCGGGUCCCGUACGGAACG,0.526
8,GUUACGUUGGCGUAAUGAUAACGCGUCUCCCUCCUAAGGAGAACAUUGUGGGUUCGAGUCCCGUACGGAACG,≤ 0.5
9,GUUACGUUGACGUAAUGGUAACACGUCCCCCUCCUAAGGAGAAGACUGCGGGUUGGAGUACCGUACGGAACG,≤ 0.5
10,GUUACGUUGGCGUAAUGGUAACACGUCUCCCUGCUAAGGAGAAGACUGCGGGUUCGACUCCCGUACGGAACG,≤ 0.5
11,GUUACGUUGGCGUAAUCGUAUCGCGUCUCCCUGCUAAGGAGAAGACUGCGGGUUCGAGUCCCGUACGGAACG,0.517
12,GUUACGUUGGCGUAAUGAUAACGCGUCUUCCUCCUAAGGAGAAGACUGCGGGUUCGAGUCCCGUAAGGAACG,≤ 0.5
13,GUUACGUUGGCGUAAUCGUAACGCGUCUCCCUCCUAAGGAGAAGACUGCAAGUUCGAGUCCCGUACGGAACG,≤ 0.5
14,GUUACGUUGGCGUAAUAGUAACGCGUUUCCCUUCUAAGGAGAAGACUGCGGGUUCGAGUCCCGUACGGAACG,≤ 0.5
15,GUUACGUUGGCAUAAUGGUAACGCGUCUCCCUCCUAAGGAGGAGACUGCGGGUUCGAGUCCCGUACGGAACG,≤ 0.5
16,GUUACGUUGGCGUAAUCGUAACCCGUCUCCCUCCUAAGGAGAAGACUGCGGGAUCGAGUCCCGUACGGAACG,≤ 0.5
17,GUUACGUUGGCGUAAUGAUAACGCGUAUCCCUCCUACGGAGAAGACUGCGGGUUCGAGUCACGUACGGAACG,≤ 0.5
18,GUUACGUUGGCGUAAUCGUAACCCGUCUCCCUCCUAAGGAGAAGCCUGCGGGUUCGAGUCCCGUACGGAGCG,≤ 0.5
19,GUUACGUUGGCGUAAUCGUAACGCGUCUCCCUCCUUAGAAGCAGACUGCUGGUUCGAGUCCCAUACGGAACG,0.589
